Values after ≈ are worked out from the molar mass of the structure shown. A value given as a limit tells only on which side of the number the result lay.

Common to all, as to assay type: functional
Assay [1] deals with MCF7. Nature of the assay: Cytotoxicity against MCF7 cells at 10 uM. As to conditions: Homo sapiens. The method in brief: (§1)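 Cytotoxicity tested in KB, MCF7 and MCF7R cells with compounds at 10⁻⁵ M.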
For assay [2], the system named is KB. Nature of the assay: Cytotoxicity against KB cells at 10 uM. As to conditions: Homo sapiens. The method in brief:
as §1

For assay [3], the system named is MCF7R. Nature of the assay: Cytotoxicity against MCF7R cells at 10 uM. As to conditions: Homo sapiens. The procedure, abridged: as §1
In assay [4] the test system is Staphylococcus aureus. Nature of the assay: Antibacterial activity against quinolone/macrolide-susceptible Staphylococcus aureus ATCC 25923 assessed as growth. The method in brief:
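Single-concentration growth screen: compound added from DMSO solution to a final 100 mg/L in MH medium with 10⁶ CFU/mL bacteria. Incubated at 37 °C with growth read at 650 nm after 1, 2, 8 and 24 h. Ampicillin was the positive control and DMSO the negative control. Scored ++ for no growth, + for growth <10% of the negative control, – otherwise.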

In assay [5] the test system is Staphylococcus aureus. Kind of assay: Antibacterial activity against quinolone/macrolide-susceptible Staphylococcus aureus ATCC 25923. The method in brief: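 MIC by twofold serial dilution in Mueller–Hinton broth with 10⁶ CFU/mL inoculum. Read as the lowest concentration with no visible growth after 18 h at 37 °C. Run in triplicate.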
Assay [6] relates to Staphylococcus aureus. Kind of assay: Effect on ethidium bromide efflux in quinolone/macrolide-resistant Staphylococcus aureus NorA by measuring remaining initial ethidium concentration at 20 mg/L after 10 mins. The method in brief: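 S. aureus NorA 1199B grown in LB at 37 °C to A660 0.7–0.8, then loaded with EtBr (10 mg/L) plus CCCP (20 mg/L) for 10 min at 37 °C. Cells spun and resuspended in LB at 37 °C without EtBr, inhibitor added at resuspension. Fluorescence read continuously for 10 min and expressed as percentage of initial fluorescence. At least three experiments.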

In assay [7] the test system is Staphylococcus aureus. Kind of assay: Increase in ciprofloxacine uptake in quinolone/macrolide-susceptible Staphylococcus aureus 1199 at 20 mg/L after 10 mins. The method in brief:
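Silicone-oil uptake assay. Cells were grown in LB to OD660 0.7–0.8, washed, and concentrated 20-fold in 100 mM phosphate pH 7.2 with 1 mM MgSO₄ and 0.4% glucose. After 5 min at 37 °C, ciprofloxacin was added at 10 mg/L. Timed samples were spun through silicone oil and the pellets lysed in 0.1 M glycine–HCl pH 3.0 at 100 °C for 10 min. Lysate fluorescence (ex 242/em 487 nm) was read against a standard curve and reported as ng per 10⁹ CFU.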

Assay [8] relates to Bacillus subtilis. Nature of the assay: Effect on ethium bromide efflux in Bacillus subtilis at 20 mg/L after 10 mins. The procedure, abridged: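 B. subtilis ΔΔ (bmr::cat blt::erm) carried plasmid pBEV, which expresses NorA from a strong promoter. Cells were transferred into PBS pH 7.2 with 0.5% glucose at 37 °C. They were loaded with EtBr (10 mg/L) plus CCCP (20 mg/L) for 10 min at 37 °C, spun down and resuspended in LB without EtBr, adding the inhibitor at that point. Fluorescence was recorded continuously for 10 min and expressed as % of initial. Each experiment was done at least three times.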

Assay [9] has as its system Staphylococcus aureus. Nature of the assay: Increase in ciprofloxacine uptake in quinolone/macrolide-resistant Staphylococcus aureus […] at 20 mg/L after 10 mins. The procedure, abridged:
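Cells grown in LB to OD660 0.7–0.8, washed twice and concentrated 20-fold in 100 mM phosphate pH 7.2 with 1 mM MgSO4 and 0.4% glucose. Preincubated 5 min at 37 °C, then ciprofloxacin 10 mg/L added. Samples spun through silicone oil, pellets lysed in glycine–HCl pH 3.0 at 100 °C for 10 min. Fluorescence (ex 242/em 487 nm) read against a lysate standard curve, as ng per 10⁹ CFU.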

Assay [10] relates to MCF7R. Nature of the assay: Cytotoxicity against MCF7R cells at 0.25 nM. The following applies: Homo sapiens.
Assay [11] deals with MCF7. Nature of the assay: Cytotoxicity against MCF7 cells at 0.25 nM. The following applies: Homo sapiens.
The test system of assay [12] is KB. Kind of assay: Cytotoxicity against KB cells at 0.25 nM. As to conditions: Homo sapiens.

The inhibition is the relative decrease from the control value, in per cent. Regarding `N#Cc1c(-c2cccc(Cl)c2)sc2ccccc12`, the results for the inhibition at 10 µM in assay [1], in assay [2] and in assay [3] were 36%, 23% and 20%, respectively.
On the same counts, the results for `N#Cc1ccccc1-c1sc2ccccc2c1C=O` are 38%, 51% and 33%.
On to `COC(=O)C(Cc1c(-c2ccc(C#N)cc2)sc2ccccc12)NC(=O)c1ccccc1` (racemic), for which the Activity in [4] was below 10%. Besides, the results for the inhibition at 10 µM in assay [1], in assay [2] and in [3] were 12%, 35% and 32%, respectively.
By MIC is commonly meant the lowest concentration found to suppress growth. Lower therefore signals a more susceptible organism. Molecule `FC(F)(F)COc1c(-c2cccnc2)sc2ccccc12` came in with an MIC in [5] of 100 µg/mL (≈ 323 µM).
As to `O=Cc1c(-c2cccnc2)sc2ccccc12`, the inhibition at 10 µM in assay [1] was found to be 3%; in assay [2] it was 18%; in [3], 0%. In addition, in assay [6], the “Remaining ethidium fluorescence (% of initial)” value is 72%.
Regarding `N#Cc1c(-c2ccc(Cl)cc2)sc2ccccc12`, the inhibition at 10 µM worked out at 27% in [1], 29% in assay [2] and 18% in assay [3].
In the case of `COc1cc(-c2cccc(C(F)(F)F)c2)sc1-c1cccnc1`, the results for the inhibition at 10 µM in assay [1], in [2] and in assay [3] were 0%, 7% and 0%, respectively.
In the case of `N#Cc1ccccc1-c1c(OCC(F)(F)F)sc2ccccc12`, the inhibition at 10 µM in [1] amounted to 92%; in assay [2], 100%; in assay [3], 97%.
For the molecule `COC(=O)[C@H]1[C@H]2C[C@@H]3c4[nH]c5cc(OC)ccc5c4CCN3C[C@H]2C[C@@H](OC(=O)c2cc(OC)c(OC)c(OC)c2)[C@@H]1OC` [RESERPINE], the “Remaining ethidium fluorescence (% of initial)” value in assay [6] was 72%.
As to `COc1ccc(-c2sc3ccccc3c2C=O)cc1`, the inhibition at 10 µM in assay [1] worked out at 62%; in assay [2], 89%; in [3], 80%.
On to `COC(=O)/C(=C/c1c(-c2ccc(C#N)cc2)sc2ccccc12)NC(=O)c1ccccc1`, for which the inhibition at 10 µM was determined as 0% in assay [1] and 24% in [2].
Turning to `O=Cc1c(-c2ccc(C(F)(F)F)cc2)sc2ccccc12`, the inhibition at 10 µM in assay [1] was determined as 73%; in assay [2] it was 88%; in assay [3], 59%.
Regarding `O=Cc1ccsc1-c1ccccc1`, the results for the inhibition at 10 µM in assay [1], in assay [2] and in assay [3] were 16%, 33% and 0%, respectively.
On the same counts, the results for `O=Cc1c(-c2ccc(Cl)cc2)sc2ccccc12` are 69%, 67% and 35%.
On to `O=Cc1c(-c2ccccc2)oc2ccccc12`, for which the results for the inhibition at 10 µM in [1], in assay [2] and in assay [3] were 47%, 67% and 37%, respectively. For the same molecule, the “Remaining ethidium fluorescence (% of initial)” value in assay [6] turned out to be 72%.
As to `N#Cc1ccccc1-c1sc2ccccc2c1OCC(F)(F)F`, the inhibition at 10 µM was determined as 49% in [1], 56% in assay [2] and 39% in assay [3].
Regarding `COc1ccsc1-c1ccccc1C#N`, the inhibition at 10 µM was found to be 17% in assay [1], 11% in assay [2] and 4% in assay [3].
The molecule `COc1cc(-c2cccnc2)sc1-c1cccnc1` had a minimum inhibitory concentration (MIC) in assay [5] of 100 µg/mL (≈ 373 µM).
For `N#Cc1sc2ccccc2c1-c1cccnc1`, the inhibition at 10 µM in assay [1] was 18%; in [2] it was 37%; in assay [3], 22%.
As to `COc1c(-c2cccnc2)sc2ccccc12`, it took 100 µg/mL (≈ 414 µM) to inhibit growth in [5] (MIC).
With `O=Cc1c(-c2ccccc2)sc2ccccc12`, the inhibition at 10 µM in [1] turned out to be 51%; in assay [2], 42%; in [3] it was 37%. The Activity in [7] came to 0.08 a.u; in [8], 5%; in assay [9], 0.07 a.u. In addition, the “Remaining ethidium fluorescence (% of initial)” value in assay [6] was found to be 72%.
Consider `CC(=O)O[C@@]12CO[C@@H]1C[C@H](O)[C@@]1(C)C(=O)[C@H](O)C3=C(C)[C@@H](OC(=O)[C@H](O)[C@@H](NC(=O)OC(C)(C)C)c4ccccc4)C[C@@](O)([C@@H](OC(=O)c4ccccc4)[C@H]21)C3(C)C` [DOCETAXEL], for which the inhibition at 0.00025 µM in assay [10] is 4%; in [11] it was 31%; in [12], 87%.

For the origin of these results see ChEMBL document CHEMBL1148697, “Synthesis and evaluation of new arylbenzo[b]thiophene and diarylthiophene derivatives as inhibitors of the NorA multidrug transporter of Staphylococcus aureus” (2007).
